Reference: ChEMBL document CHEMBL4715831, “Design and synthesis of 2-((1H-indol-3-yl)thio)-N-phenyl-acetamides as novel dual inhibitors of respiratory syncytial virus and influenza virus A” (Eur J Med Chem, 2020)

Legend:
[1] = system: Respiratory syncytial virus; assay: Antiviral activity against GFP-fused wild-type RSV subgroup A Long infected in human HEp-2 cells measured 24 to 72 hrs post infection by fluorescence assay; assay type: functional, cell-based
How it was run: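 HEp-2 cells plated, then after 24 h infected with RSV-mGFP using 3-fold serially diluted inocula starting from 3 × 10^4 pfu/well. Compounds came from a 100 mM DMSO stock, diluted as indicated. RFU read at 479/517 nm at 24, 48 and 72 h post-infection, with non-infected cells as background. Mean ± SD of at least three experiments.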

[2] = Cytotoxicity against human HEp-2 cells assessed as reduction in cell viability measured after 48 hrs by MTS assay; assay type: cell-based
How it was run: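 HEp-2 cells plated; after 24 h, compound added and cells incubated 48 h. MTS (2 mg/ml) then added for 3 h at 37 °C in 5% CO2 and absorbance read at 490 nm. Untreated control set as 100%.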

[3] = Safety index, ratio of CC50 for human HEp-2 cells to EC50 for GFP-fused wild-type RSV subgroup A long infected in human HEp-2 cells; assay type: toxicity, cell-based; details: read-out: Ratio CC50/EC50
Influenza A virus [4] = assay: Antiviral activity against Influenza A virus A/WSN/33(H1N1) infected in human HEK293T cells measured after 24 hrs by Gaussia luciferase reporter gene method; assay type: functional, organism-based; details: A/WSN/1933(H1N1), HEK-293T
How it was run: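 HEK293T cells carrying a Gaussia luciferase reporter that is activated by IAV, infected with A/WSN/33 (H1N1) for 1 h at room temperature, then cultured 24 h at 37 °C with serially diluted compound. Supernatant Gluc read with coelenterazine-h (16.7 μM in PBS) as 0.5-s photon counts. Normalized to control set as 100%; ribavirin positive control; three experiments.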

[5] = Cytotoxicity against HEK293T cells assessed as reduction in cell viability measured after 48 hrs by CCK8 assay; assay type: cell-based, HEK-293T; details: human
How it was run: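 293T cells treated for 48 h with six compound concentrations from 12.5 to 200 μM, with DMSO-only cells as control. CCK-8 then added for 1 h at 37 °C and OD read at 450 nm. Mean ± SD of three experiments.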

[6] = Safety index, ratio of CC50 for HEK293T cells to EC50 for antiviral activity against Influenza A virus A/WSN/33(H1N1) infected in human HEK293T cells; assay type: toxicity, cell-based; details: read-out: Ratio CC50/EC50
Influenza A virus [7] = assay: Antiviral activity against Influenza A virus A/WSN/33(H1N1) infected in human HEK293T cells assessed as inhibition of viral replication at 10 uM measured after 24 hrs by Gaussia luciferase reporter gene method relative to control; assay type: functional; details: A/WSN/1933(H1N1), HEK-293T
[8] = system: Respiratory syncytial virus; assay: Antiviral activity against GFP-fused wild-type RSV subgroup A Long infected in human HEp-2 cells assessed as relative fluorescence intensity at 20 uM pretreated for 1 hr followed by viral infection measured 24 to 72 hrs post infection by fluorescence assay; assay type: functional, Respiratory syncytial virus type A; details: time 24-73 hrs
How it was run: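 HEp-2 cells exposed to compound at 20 μM 1 h before RSV-mGFP infection (−1 h). GFP fluorescence read at 479/517 nm at 24, 48 and 72 h post-infection. Signal normalized to the DMSO control, set as 1; ribavirin was the positive control. Mean ± SD, three independent experiments.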

Influenza A virus [9] = assay: Antiviral activity against Influenza A virus A/WSN/33(H1N1) infected in MDCK cells measured after 24 hrs by Gaussia luciferase reporter gene method; assay type: functional, organism-based; details: A/WSN/1933(H1N1)
How it was run: (§1)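 MDCK cells infected with IAV A/WSN/33 (H1N1) or H3N2 for 1 h at room temperature, then cultured in fresh DMEM with serially diluted compound for 24 h at 37 °C. Gluc activity in the medium read with coelenterazine-h (16.7 μM in PBS). Normalized to control set as 100%; ribavirin positive control; mean ± SD of three experiments.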

[10] = Antiviral activity against H3N2 infected in MDCK cells measured after 24 hrs by Gaussia luciferase reporter gene method; assay type: functional, cell-based, H3N2 subtype; details: Influenza A virus; how it was run: as §1
Influenza A virus [11] = assay: Antiviral activity against Influenza A virus A/WSN/33(H1N1) infected in HEK293T cells assessed as relative fluorescence intensity at 20 uM pretreated for 2 hrs followed by viral infection and measured after 24 hrs by Gaussia luciferase reporter gene method; assay type: functional, A/WSN/1933(H1N1); details: time 26 hrs
How it was run: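 Time-of-addition assay: compound at 20 μM added before infection or at infection (0 h) in HEK293T-Gluc cells infected with A/WSN/33 (H1N1). Supernatant Gaussia luciferase measured after 24 h with coelenterazine-h. Values normalized to the DMSO control, set as 100%; ribavirin positive control. Mean ± SD, three independent experiments.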

Row | Compound | EC50 [1] [µM] | CC50 at 48 h [2] [µM] | selectivity ratio [3] | EC50 (Influenza A virus [4]) [µM] | CC50 at 48 h [5] [µM] | selectivity ratio [6] | inhibition at 10 µM (Influenza A virus [7]) [%] | RFU [8] | EC50 (Influenza A virus [9]) [µM] | EC50 [10] [µM] | RFU (Influenza A virus [11]) | Activity [1]
1 | O=C(CSc1c[nH]c2ccc(Cl)cc12)Nc1ccc(Cl)c(Cl)c1 | 9.95 | 35.2 | 3.54 | 7.62 | 42.7 | 5.53 |  |  |  |  |  | 
2 | O=C(CSc1c[nH]c2ncccc12)Nc1ccc(Cl)c(Cl)c1 | > 128 | > 256 |  | 31.6 | > 100 | > 3.1 |  |  |  |  |  | 
3 | Cn1cc(SCC(=O)Nc2cc(Cl)ccc2Cl)c2ccccc21 | > 128 | 76.9 |  | 15.8 | > 100 | > 6.38 |  |  |  |  |  | 
4 | Cn1cc(S(=O)(=O)CC(=O)Nc2cc(Cl)ccc2Cl)c2ccccc21 | > 128 | > 1000 |  | 18 | > 100 | > 6.72 |  |  |  |  |  | 
5 | Cn1cc([S+]([O-])CC(=O)Nc2ccccc2Cl)c2ccccc21 (stereo unspecified) | 12.3 | 97.4 | 7.89 | 29.8 | > 100 | > 3.36 |  |  |  |  |  | 
6 | Cn1cc(SCC(=O)Nc2ccc(Cl)cc2)c2ccccc21 | > 128 | 31.4 |  | 9.82 | > 100 | > 10.2 |  |  |  |  |  | 
7 | Cn1cc(SCC(=O)Nc2ccc(Cl)c(Cl)c2)c2ccccc21 | 12.5 | 30.5 | 2.45 | 0.64 | > 100 | > 156 | > 85 |  |  |  |  | 
8 | CCOc1ccccc1NC(=O)CSc1c[nH]c2ncccc12 | > 128 | > 1000 |  | 31.4 | > 100 | > 3.21 |  |  |  |  |  | 
9 | NC(=O)c1ncn([C@@H]2O[C@H](CO)[C@@H](O)[C@H]2O)n1 [RIBAVIRIN] | 15.8 | 274 | 17.3 | 25.1 | > 100 | > 3.99 |  | 0.04 | 16 | 20.5 | 0.67 | 
10 | CCOc1ccccc1NC(=O)CSc1c[nH]c2ccc(Cl)cc12 | 18.1 | 204 | 11.3 | 4.19 | 37.6 | 8.97 |  |  |  |  |  | 
11 | Cn1cc(SCC(=O)Nc2cccc(Cl)c2)c2ccccc21 | 23.9 | 18.9 | 0.79 | 9.98 | > 100 | > 10 |  |  |  |  |  | 
12 | Cn1cc(S(=O)(=O)CC(=O)Nc2cccc(Cl)c2Cl)c2ccccc21 | 19.9 | 275 | 13.8 | 36.3 | > 100 | > 2.75 |  |  |  |  |  | 
13 | CCOc1ccccc1NC(=O)CSc1c[nH]c2c(OC)cccc12 | 0.43 | 0.61 | 1.42 | 12.2 | > 100 | > 8.24 |  |  |  |  |  | Dose-dependent effect
14 | COc1cccc2[nH]cc(SCC(=O)Nc3ccc(Cl)c(Cl)c3)c12 | > 128 | > 256 |  | 15.1 | > 100 | > 6.61 |  |  |  |  |  | 
15 | COc1ccc2c(SCC(=O)Nc3ccc(Cl)c(Cl)c3)c[nH]c2c1 | 5.79 | 42.7 | 7.16 | 15.8 | 78.4 | 5 |  |  |  |  |  | Dose-dependent effect
